Laboratory results: publication PMC5908721 (Journal of medicinal chemistry, 2018)
Values belong to the molecule of their own block, whether it stands above or below them.

Columns and labels:
MV4-11 cells [1] = experiment: Western blot analysis in MV4-11 cells; type: cell-based; details: for Level of HDAC6: ≥0.5 μM 13e or 5 μM SAHA
Method in brief: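 MV4-11 cells (1,500,000/well) are grown 12 h, then treated with test compound, mainly for 24 h (0.25–2 μM; 5 μM SAHA as reference). For p53, 0.5 μM is given for 6 or 12 h, and bortezomib is co-treated for 6 h. Cells are lysed in RIPA, sonicated, centrifuged, BCA-normalized, and run on 4–12% Bis-Tris gels. Blots are probed overnight at 4 °C with primary antibodies (1/1000), with actin as loading control (n ≥ 2).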

HDAC2 [2] = biological target: T1, HDAC2 (Homo sapiens, UniProt Q92769); experiment: Recombinant HDAC Vmax study; type: biochemical; details: 2 h preincubation
Method in brief: (§1)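 Recombinant human HDAC is incubated with inhibitor dilutions in HDAC buffer for 2 h at 30 °C. Serially diluted Boc-Lys(acetyl)-AMC is then added. After 2 h, the reaction is quenched with trypsin (5 mg/mL) plus 1 μM TSA solution, and fluorescence is read at 360/460 nm. Vmax and Km come from a Michaelis–Menten fit, and Lineweaver–Burk double-reciprocal plots are derived from them.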

HDAC1 [3] = biological target: T2, HDAC1 (Homo sapiens, UniProt Q13547); experiment: Recombinant HDAC Vmax study; type: biochemical; details: 2 h preincubation
HDAC3 [4] = biological target: T3, HDAC3 (Homo sapiens, UniProt O15379); experiment: In vitro HDACs inhibition fluorescence assay, HDAC3; type: biochemical; details: preincubation 15, 30, 60, 90 min
HDAC1 [5] = biological target: T2, HDAC1; experiment: In vitro HDACs inhibition fluorescence assay, HDAC1; type: biochemical; details: preincubation 15, 30, 60, 90 min
Method in brief: (§2)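 Recombinant HDAC enzyme is preincubated with serial test-compound concentrations at 30 °C for 15, 30, 60 or 90 min. Boc-Lys(acetyl)-AMC is added for 2 h at 30 °C. The reaction is stopped with a trypsin/trichostatin A developer, and fluorescence is read after 30 min (ex 360/em 460 nm). Inhibition is taken relative to control wells, and IC50 comes from a variable-slope log(inhibitor)–normalized response fit.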

HDAC3 [6] = biological target: T3, HDAC3; experiment: Recombinant HDAC Vmax study; type: biochemical; details: 2 h preincubation
Method in brief: as §1

HDAC2 [7] = biological target: T1, HDAC2; experiment: In vitro HDACs inhibition fluorescence assay, HDAC2; type: biochemical; details: preincubation 15, 30, 60, 90 min
Method in brief: as §2

[8] = clinical use; cited from earlier work
PC-3 cells [9] = experiment: Western blot analysis in PC-3 cells; type: cell-based; details: PC-3, 24 h
Method in brief: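 PC-3 cells (300,000 per well, six-well) grown 12 h, then given test compound at 1 and 2 μM for 24 h; 5 μM reference HDAC inhibitor as positive control. RIPA lysates were sonicated, cleared at 4 °C, and BCA-normalised. Proteins were separated on 4–12% Bis-Tris gels in MES buffer. Primary antibodies were used at 1/1000 overnight at 4 °C, with actin as loading control. Representative of n ≥ 2 experiments.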

PC-3 cells [10] = experiment: Cell cycle analysis in PC-3 cells; type: cell-based; details: PC-3, 24 h
Method in brief: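 PC-3 cells (300,000/well) are grown 12 h, then treated with test compound at various concentrations for 24 h. Cells are harvested, PBS-washed, fixed overnight in 75% cold ethanol at 4 °C, and washed in cold PBS. They are then treated with RNase A at 37 °C for 30 min and stained with propidium iodide (50 μg/mL in PBS) for 30 min at 4 °C. DNA content is read by flow cytometry (n ≥ 2).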

MMP-2/MMP-9 = MMP-2/MMP-9 inhibitory activity; type: biochemical; details: read-out: MMP-2/MMP-9, no inhibition at concentrations up to
Method in brief: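 Gelatinase (MMP-2/MMP-9) fluorogenic kit assay. Test compound is added as a 100 μM solution (before mixing), alongside a 40 μM reference MMP inhibitor. Enzyme diluted in activation buffer is added for 10–15 min, then substrate. The mix is incubated at 37 °C for 2 h, and fluorescence is read at ex 320/em 405 nm.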

MV4-11 cells [11] = experiment: MV4-11 EC50 analysis / cell viability; type: cell-based
APN/CD13 = biological target: T4, APN/CD13 (Sus scrofa, UniProt P15145); experiment: CD13 inhibition assay; type: biochemical, porcine
T4 sequence (P15145 1-963): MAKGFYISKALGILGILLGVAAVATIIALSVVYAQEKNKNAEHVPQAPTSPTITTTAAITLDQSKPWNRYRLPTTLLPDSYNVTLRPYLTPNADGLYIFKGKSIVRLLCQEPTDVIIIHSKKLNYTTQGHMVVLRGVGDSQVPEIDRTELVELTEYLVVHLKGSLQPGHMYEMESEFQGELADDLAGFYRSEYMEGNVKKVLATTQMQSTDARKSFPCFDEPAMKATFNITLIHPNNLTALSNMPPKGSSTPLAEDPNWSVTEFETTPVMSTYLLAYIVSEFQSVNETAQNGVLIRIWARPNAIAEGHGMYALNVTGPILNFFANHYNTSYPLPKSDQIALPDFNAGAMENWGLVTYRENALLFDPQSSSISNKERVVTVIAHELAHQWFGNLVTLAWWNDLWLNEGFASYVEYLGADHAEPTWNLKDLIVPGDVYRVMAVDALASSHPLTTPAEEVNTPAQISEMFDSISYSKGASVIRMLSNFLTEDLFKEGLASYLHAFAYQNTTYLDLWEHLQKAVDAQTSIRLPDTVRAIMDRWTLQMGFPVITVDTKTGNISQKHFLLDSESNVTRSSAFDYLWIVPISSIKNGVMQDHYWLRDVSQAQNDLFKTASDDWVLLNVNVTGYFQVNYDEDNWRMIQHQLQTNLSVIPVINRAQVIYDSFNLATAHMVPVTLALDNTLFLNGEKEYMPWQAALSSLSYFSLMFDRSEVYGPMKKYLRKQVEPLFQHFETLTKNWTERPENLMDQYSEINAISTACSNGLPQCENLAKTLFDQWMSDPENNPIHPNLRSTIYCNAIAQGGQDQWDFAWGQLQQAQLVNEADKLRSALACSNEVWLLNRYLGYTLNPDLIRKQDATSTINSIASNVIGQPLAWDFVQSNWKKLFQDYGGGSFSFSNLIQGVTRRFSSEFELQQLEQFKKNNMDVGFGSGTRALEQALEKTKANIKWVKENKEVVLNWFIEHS
Method in brief: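 Porcine kidney microsomal aminopeptidase (CD13) is added to test compound at various concentrations. After 5 min, L-leucine-p-nitroanilide substrate is added, and the mix is incubated at 37 °C for 30 min. Absorbance is then read at 405 nm.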

PC-3 cells [12] = experiment: PC-3 EC50 analysis / cell viability; type: cell-based; details: 24 and 48 h
PC-3 cells [13] = experiment: PC-3 cell morphology, phase-contrast light microscope; type: cell-based; details: 48 h
Method in brief: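 PC-3 cells in culture flasks are exposed for 48 h to 2 or 10 μM test compound or DMSO vehicle. Cell morphology and attachment are then examined by phase-contrast light microscopy (n ≥ 2).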

MV4-11 cells [14] = experiment: Cell cycle analysis in MV4-11 cells; type: cell-based; details: MV4-11, 24 h
Method in brief: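 MV4-11 cells plated at 1,500,000 per well in six-well plates, grown 12 h, then exposed to test compound for 24 h. Cells were PBS-washed, fixed overnight at 4 °C in cold 75% ethanol, and washed twice in cold PBS. They were RNase A-treated at 37 °C for 30 min, stained with 50 μg/mL propidium iodide (30 min, 4 °C), and analysed by flow cytometry. Representative of n ≥ 2 experiments.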

T2 sequence (Q13547 whole entry): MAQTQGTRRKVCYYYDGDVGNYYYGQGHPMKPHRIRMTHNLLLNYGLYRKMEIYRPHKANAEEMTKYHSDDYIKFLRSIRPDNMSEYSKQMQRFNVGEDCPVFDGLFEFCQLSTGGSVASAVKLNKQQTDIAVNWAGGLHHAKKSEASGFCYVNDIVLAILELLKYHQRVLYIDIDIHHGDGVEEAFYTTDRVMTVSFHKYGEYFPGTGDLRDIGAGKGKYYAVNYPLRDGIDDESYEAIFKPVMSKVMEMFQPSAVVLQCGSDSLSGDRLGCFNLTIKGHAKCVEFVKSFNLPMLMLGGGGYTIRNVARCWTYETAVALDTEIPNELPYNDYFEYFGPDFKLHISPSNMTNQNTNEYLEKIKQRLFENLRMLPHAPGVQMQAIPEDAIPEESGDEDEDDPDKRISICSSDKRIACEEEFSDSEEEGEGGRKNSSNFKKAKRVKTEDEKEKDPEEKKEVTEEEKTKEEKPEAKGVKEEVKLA
T1 sequence (Q92769 whole entry): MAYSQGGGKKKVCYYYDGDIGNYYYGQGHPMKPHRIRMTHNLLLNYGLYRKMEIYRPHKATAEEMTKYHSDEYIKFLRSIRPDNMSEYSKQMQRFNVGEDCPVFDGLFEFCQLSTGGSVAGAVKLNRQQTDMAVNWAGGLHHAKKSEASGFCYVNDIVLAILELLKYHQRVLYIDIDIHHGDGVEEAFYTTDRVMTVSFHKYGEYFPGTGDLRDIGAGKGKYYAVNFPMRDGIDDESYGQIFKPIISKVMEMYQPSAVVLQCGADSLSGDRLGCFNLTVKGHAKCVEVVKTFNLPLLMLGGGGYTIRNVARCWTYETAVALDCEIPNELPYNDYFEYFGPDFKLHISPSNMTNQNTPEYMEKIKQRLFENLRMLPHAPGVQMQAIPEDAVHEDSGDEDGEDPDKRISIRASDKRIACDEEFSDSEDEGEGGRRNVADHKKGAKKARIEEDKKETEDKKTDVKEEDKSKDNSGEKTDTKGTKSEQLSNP
T3 sequence (O15379 whole entry): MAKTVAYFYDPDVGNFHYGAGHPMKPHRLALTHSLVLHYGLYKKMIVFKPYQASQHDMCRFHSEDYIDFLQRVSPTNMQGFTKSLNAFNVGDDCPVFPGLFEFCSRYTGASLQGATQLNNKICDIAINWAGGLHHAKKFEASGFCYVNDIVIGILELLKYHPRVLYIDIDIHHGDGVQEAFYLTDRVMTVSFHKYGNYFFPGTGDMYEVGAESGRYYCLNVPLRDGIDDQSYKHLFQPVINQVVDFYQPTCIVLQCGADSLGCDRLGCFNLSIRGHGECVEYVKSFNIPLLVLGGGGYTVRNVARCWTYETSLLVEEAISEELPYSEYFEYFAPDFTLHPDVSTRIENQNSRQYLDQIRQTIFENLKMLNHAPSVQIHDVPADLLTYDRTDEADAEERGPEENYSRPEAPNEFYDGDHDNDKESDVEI
T3 sequence (Q9Y618 395-489 partner limits assumed): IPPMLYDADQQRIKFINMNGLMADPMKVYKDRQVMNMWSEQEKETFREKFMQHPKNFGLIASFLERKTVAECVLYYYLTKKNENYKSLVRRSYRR

Compound: O=C(CCCCCCC(=O)Nc1ccccc1)NO [SAHA, vorinostat, reference compound]
- Level of HDAC6 (MV4-11 cells [1]; MV4-11, 24 h): nearly absent

- Type of inhibition of HDAC2 (Lineweaver-Burke analysis) (HDAC2 [2]): mixed-type inhibition
- Type of inhibition of HDAC1 (Lineweaver-Burke analysis) (HDAC1 [3]): competitive inhibition
- Time dependence of HDAC3 inhibition (HDAC3 [4]): time-dependent inhibition
- Time dependence of HDAC1 inhibition (HDAC1 [5]): time-dependent inhibition
- Type of inhibition of HDAC3 (Lineweaver-Burke analysis) (HDAC3 [6]): mixed-type inhibition
- Time dependence of HDAC2 inhibition (HDAC2 [7]): time-dependent inhibition
Compound: COc1ccc(C(=O)N[C@@H](Cc2c[nH]c3ccccc23)C(=O)NCc2ccc(C(=O)Nc3ccccc3N)cc2)cc1 [Compound 11a, (S)-4-((3-(1H-indol-3-yl)-2-(4-methoxybenzamido)propanamido)-methyl)-N-(2-aminophenyl)benzamide, reference compound]

Compound: NNC(=O)c1ccncc1 [isoniazid]
- Rate of hepatotoxicity [8]: 0.5–2%
- Rate of lethal hepatotoxicity [8]: 1/25000

- Type of inhibition of HDAC2 (Lineweaver-Burke analysis) (HDAC2 [2]): mixed inhibition
- Type of inhibition of HDAC1 (Lineweaver-Burke analysis) (HDAC1 [3]): mixed inhibition
- Time dependence of HDAC3 inhibition (HDAC3 [4]): time-dependent inhibition
- Time dependence of HDAC1 inhibition (HDAC1 [5]): time-dependent inhibition
- Type of inhibition of HDAC3 (Lineweaver-Burke analysis) (HDAC3 [6]): mixed inhibition
- Time dependence of HDAC2 inhibition (HDAC2 [7]): time-dependent inhibition
Compound: CCCNNC(=O)c1ccc(CNC(=O)[C@H](Cc2c[nH]c3ccccc23)NC(=O)c2ccc(OC)cc2)cc1 [Compound 13b, (S)-N-(3-(1H-Indol-3-yl)-1-oxo-1-((4-(2-propylhydrazine-1-carbonyl)benzyl)amino)propan-2-yl)-4-methoxybenzamide]

- IC50 (MMP-2/MMP-9): > 50 µM
- IC50 (APN/CD13): > 50 µM
Compound: CCCNNC(=O)c1ccc(NC(=O)[C@H](Cc2c[nH]c3ccccc23)NC(=O)c2ccc(OC)cc2)cc1 [Compound 13e, (S)-N-(3-(1H-Indol-3-yl)-1-oxo-1-((4-(2-propylhydrazine-1-carbonyl)phenyl)amino)propan-2-yl)-4-methoxybenzamide]
- Treatment time required for HDAC6 repression (MV4-11 cells [1]; MV4-11): more than 12 h
- Time to degradation of p53 (MV4-11 cells [1]; MV4-11, 0.5 μM): ≤ 6 h
- HDAC1 level (MV4-11 cells [1]; MV4-11, 24 h): did not induce down-regulation of class I HDAC1
- Level of acetyl-tubulin (MV4-11 cells [1]; MV4-11, 24 h): increased
- Level of acetylated histone H3 (MV4-11 cells [1]; MV4-11, 24 h, 0.25-2 μM): markedly increase
- Level of acetylated histone H4 (MV4-11 cells [1]; MV4-11, 24 h, 0.25-2 μM): markedly increase
- Cleavage of pro-caspase3 / PARP (apoptosis) (MV4-11 cells [1]; MV4-11, 24 h, 1 and 2 μM): caused the cleavage of inactive pro-caspase3
- Level of HDAC6 (MV4-11 cells [1]; MV4-11, 24 h): nearly absent
- HDAC1 level (PC-3 cells [9]): did not induce down-regulation of class I HDAC1
- Cleavage of pro-caspase3 / PARP (apoptosis) (PC-3 cells [9]; 1 and 2 μM): no observed cleavage of pro-caspase3 or PARP
- HDAC6 level and acetylated tubulin level (PC-3 cells [9]; 1 and 2 μM): did not induce down-regulation of HDAC6 nor increase the level of acetylated tubulin
- Cell cycle effect (PC-3 cells [10]): triggered G2/M arrest
- Viable MV4-11 cell population over time (resorufin fluorescence) (MV4-11 cells [11]; 10 and 2 μM, 24 and 48 h): decreased with time
- MV4-11 cell death (MV4-11 cells [11]; 48 h treatment at high concentration): almost all MV4-11 cells were dead
- MV4-11 antiproliferative activity, times higher than 13b (MV4-11 cells [11]; vs 13b): 4.1 times
- Viable PC-3 cell population over time (resorufin fluorescence) (PC-3 cells [12]; 2 μM): slightly increased
- Viable PC-3 cell population over time (resorufin fluorescence) (PC-3 cells [12]; 10 μM): remained unchanged
- PC-3 cell morphology (PC-3 cells [13]; 2 μM): did not obviously affect cell morphology
- PC-3 cell morphology (PC-3 cells [13]; 10 μM): cells were still alive and attached to the culture flask
- Cell cycle effect (MV4-11 cells [14]): induced G1/S and sub-G1 cell cycle arrest

Compound: CC(C)C[C@H](NC(=O)[C@H](Cc1ccccc1)NC(=O)c1cnccn1)B(O)O [bortezomib, reference compound]
- Effect on p53 degradation upon hydrazide HDAC inhibitor treatment (MV4-11 cells [1]; MV4-11, 6 h treatment): blocks this degradation
